# EP2 mod – EP2 receptor modulators, cAMP readout, primary screen, cell-based, HTRF cAMP, PGE2 stimulation; AID 940, 2007; hit rate 0.83% among 260,000; Prostaglandin E2 receptor EP2 subtype (Homo sapiens), P43116; EP2-expressing cells, cAMP HTRF FRET, PGE2 co-stimulation; induction, % at 25 µM;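 active means compounds whose cAMP rise, as percent of the full-agonist control response, exceeds 60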;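 further: rat C6 glioma line stably carrying human EP2 under a CMV promoter; the protocol text gives 20 µM as final concentration; 100% = response of wells given 1 µM PGE2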
# Target sequence (P43116 whole entry, looked up): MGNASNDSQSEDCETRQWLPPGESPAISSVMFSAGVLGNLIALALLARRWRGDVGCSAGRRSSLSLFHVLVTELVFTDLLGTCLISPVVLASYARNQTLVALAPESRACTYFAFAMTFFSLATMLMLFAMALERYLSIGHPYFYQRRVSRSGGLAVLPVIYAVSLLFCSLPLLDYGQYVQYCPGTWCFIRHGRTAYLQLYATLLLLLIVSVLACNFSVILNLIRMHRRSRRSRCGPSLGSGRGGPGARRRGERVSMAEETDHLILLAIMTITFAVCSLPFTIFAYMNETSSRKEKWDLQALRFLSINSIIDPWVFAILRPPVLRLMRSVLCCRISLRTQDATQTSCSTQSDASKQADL
# MC4R antagonist – MC4R antagonists of cAMP signaling, primary screen, cell-based, TR-FRET, antagonist arm of biased-ligand search; MC4R-expressing cells, MTII-stimulated cAMP, LANCE TR-FRET; inhibition, % at 6.5 µM; hit rate 0.48% among 360,000; AID 540295, 2011;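 active means inhibition above its plate's cutoff, the mean of tested wells on that plate plus 3 SD, cut at about 29% in these data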;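 further: 0% = Melanotan II alone and 100% = Melanotan II plus saturating MCL0020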
#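 Test system: U2OS cells stably expressing human melanocortin 4 receptor (MC4R); also added: Melanotan II challenge; compound: 6.5 µM single dose; timing: 30-min compound preincubation, 1-h Melanotan II challenge, 1-h detection, room temperature; signal: Eu-cAMP/anti-cAMP TR-FRET, emission 671 nm; repeats: one well per compound, no replicates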
# MC4R barr agon – MC4R agonists recruiting beta-arrestin, primary screen, cell-based, luminescence, agonist arm of biased-ligand search; activation, % at 8.9 µM; Melanocortin receptor 4 (Homo sapiens), P32245; hit rate 0.98% among 360,000; U2OS MC4R beta-arrestin complementation; percent of melanotan II response, DMSO zero;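 active means activation above a per-plate cutoff, the mean activation of sample wells on that plate plus 3 SD, cut at about 8% in these data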
# T cell modulator – modulators of CD8 T cell-vesicle binding, primary screen, mouse 2C CD8+ T cells, flow cytometry; 2C CD8+ T cell-vesicle binding; active compounds read low; response (vesicle binding), % at 7 µM; hit rate 0.068% among 330,000; AID 2052, 2009;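 active means response, share of CD8 T cells binding vesicles, and their 90th percentile fluorescence all below set limits, cut at about 80% in these data, passing the limit was not always enough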;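 further: values below 100% mean blocked vesicle binding to the CD8+ T cells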
#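 Incubation: binding step 1.5 h, 37 °C, antibody labelling 20 min, ice; system: murine 2C transgenic CD8+ T lymphocytes; technique: cytometric PE anti-B7-1 and Alexa647 anti-CD8 signals after 1% paraformaldehyde fixation; also added: QL9-charged Drosophila Ld/ICAM-1/B7-1 vesicles; control set: naked versus QL9-loaded vesicles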
# EP2 antag – human EP2 receptor antagonists, primary screen, TR-FRET cAMP, C6 glioma cells; hit rate 0.52% among 260,000; C6 glioma cells expressing human EP2; cells stimulated with saturating PGE2; inhibition, % at 25 µM; AID 1422, 2008;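 active means percent inhibition above 40 after rounding to a whole number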;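 further: rat C6 glioma host cells with rolipram phosphodiesterase inhibitor present; the protocol text gives 20 µM as final concentration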
# Granule exo inh – LAMP-1 surface exposure blockers, TALL-104 cells – cell-based, flow cytometry, MLPCN library, primary screen; AID 651702, 2012; hit rate 0.66% among 360,000; TALL-104 LAMP-1 surface exposure; cells stimulated with thapsigargin and PMA; inhibition, % at 10 µM;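 active means inhibition above about 55%, limit read from the data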
# U2OS cAMP counter – nonselective cAMP signaling inhibitors, parental cells, counter-screen for MC4R biased antagonist project, cell-based, TR-FRET, U2OS, forskolin, triplicate | AID 602193, 2012 | inhibition, % at 6.5 µM | LANCE TR-FRET | hit rate 26% among 1,600 | shares compounds with MC4R antagonist;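 active means mean inhibition over triplicates above the low-control well mean plus 3 SD, set per campaign, cut at about 13% in these data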;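 further: signal is single emission at 671 nm which falls as cellular cAMP rises; 0% = forskolin-stimulated wells and 100% = buffer without forskolin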
# MC4R antag conf – MC4R cAMP antagonists, retest, confirmation, cell-based, TR-FRET. shares compounds with MC4R antagonist. hit rate 27% among 1,600. inhibition, % at 6.5 µM. MC4R-expressing cells, MTII-stimulated cAMP; in the data active means inhibition above about 29%;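 further: 0% = agonist stimulated wells alone and 100% = agonist stimulated wells plus saturating reference antagonist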
# The depositor's hits bear a star; i = inactive; . = no result given. This is a sample that favours compounds with a hit; in the whole collection about 2.6% have one here.
SMILES,EP2 mod,MC4R antagonist,MC4R barr agon,T cell modulator,EP2 antag,Granule exo inh,U2OS cAMP counter,MC4R antag conf
C[C@H]1Cn2cnc(C(=O)Nc3ccccc3)c2C(=O)N1,.,31*,-1,.,.,-7,-1,-1
Cc1ccc(CC2C(=O)N(c3cc(Cl)ccn3)C(=O)C2C)cc1 (stereo not drawn),20,4,0,282,6,1,.,.
CC(Sc1nnc(NC2CCCCC2)s1)C(=O)Nc1ccc2c(c1)C(=O)c1ccccc1C2=O (stereo not drawn),-8,30*,3,241,16,16,0,3
C=CCN(C1CCCCC1)S(=O)(=O)c1ccc2c(c1)oc(=O)n2C,0,5,-1,73,8,6,.,.
C=C(C)CN(CC)C(=O)CCc1nnc(CCCc2ccccc2)o1,-28,31*,-1,142,5,-5,-2,-11
CCOCCOC(=O)C1=C(C)NC2=C(C(=O)CC(C)(C)C2)C1c1ccccc1Cl (stereo not drawn),11,.,.,.,6,.,.,.
Cc1cc(C(=O)COC(=O)C2=NN(c3ccccc3)C(=O)CC2)c(C)n1CC(F)(F)F,-8,30*,2,312,6,0,0,-6
Cc1onc(-c2ccccc2Cl)c1C(=O)N1CCC(C(N)=O)CC1,.,3,0,.,.,8,.,.
CCOC(=O)COc1ccc2c(=O)c(-c3ccccc3)coc2c1,-8,39*,-1,258,8,5,19*,43*
O=c1c2ccccc2sn1-c1nccs1,-89,38*,-2,.,7,85*,0,0
O=S(=O)(NCC1CCCO1)c1cnc(Cl)c(Br)c1 (stereo not drawn),24,29*,-3,179,2,1,19*,43*
CS(=O)(=O)c1ccc(Cl)c(NC(=O)CSc2nc3ccccc3c(=O)n2CCCN2CCOCC2)c1,-5,31*,-1,152,7,7,2,-1
[O-][N+](CCO)(CCO)c1ncnc2nc[nH]c12,-2,.,.,.,6,.,.,.
CC(C)C1CC(CCNCc2ccc3c(c2)OCO3)(c2ccccc2)CCO1 (stereo not drawn),30,34*,3,326,3,2,0,41*
CCn1c(CC(=O)Nc2ccc(F)cc2)nnc1SCC(=O)NC1CCCC1,.,-3,2,164,.,5,.,.
CC(C)C(CO)NC(=O)CC(=O)NC(CO)C(C)C (stereo not drawn),20,30*,1,253,4,-1,-1,-10
Cc1oc(C)c(C(=O)Nc2ccc(CC(=O)O)cc2)c1C(=O)Nc1ccc(CC(=O)O)cc1,31,9,0,204,17,-2,.,.
N=c1c2c(-c3ccccc3)c(-c3ccccc3)n(Cc3ccccc3)c2ncn1CCCn1ccnc1,-6,29*,1,196,1,50,-2,35*
CCN(CC)S(=O)(=O)c1ccc(Cl)c(C(=O)OC2CC(C)OC2=O)c1 (stereo not drawn),.,40*,2,219,.,3,9,20
CCCCNc1c(-c2cccc(-c3ccc(OC)cc3)c2)nc2ccc(C)cn12,.,40*,3,225,.,22,15*,41*
Cc1nnn(-c2nonc2N)c1C(=O)N/N=C/c1cccc2ccccc12,-11,-8,-1,358,5,3,.,.
COC(=O)[C@H](Cc1ccccc1)NC(=O)NCCc1ccc(F)cc1,13,29*,-1,635,12,34,32*,35*
O=C(O)C1CCC(=O)N(C2CCCCC2)C1c1ccccc1 (stereo not drawn),28,1,-1,302,5,-3,.,.
CCCOC(=O)c1c(-c2ccc(OC)cc2)oc2ccc(-c3ccc(OC)nc3)cc12,.,0,-1,569,.,22,.,.
Cc1ccc(C(=O)CN2C(=O)c3ccccc3S2(=O)=O)cc1,-22,9,-2,622,9,11,.,.
SMILES,EP2 mod,MC4R antagonist,MC4R barr agon,T cell modulator,EP2 antag,Granule exo inh,U2OS cAMP counter,MC4R antag conf
CCOC(=O)CSc1nnc(NC(=O)c2cccc([N+](=O)[O-])c2)s1,4,39*,-1,252,5,3,3,0
CCS(=O)(=O)c1ncc(Cl)c(C(=O)Nc2ccc(S(=O)(=O)N3CCCC(C)C3)cc2)n1 (stereo not drawn),.,41*,-4,198,.,14,-41,20
CCOC(=O)c1c(C)[nH]c(C)c1C(=O)COC(=O)c1cc(OC)c(OC)cc1OC,8,32*,1,.,2,2,-4,2
COc1ccc(CCNC(=O)C2(C)CCC(=O)N2Cc2ccc(F)cc2Cl)cc1OC (stereo not drawn),.,39*,-1,i,.,-1,1,6
COc1ccc(NC(=O)CN2C(=O)C(C)Oc3ccc(C)cc32)cc1 (stereo not drawn),.,8,-1,210,.,-4,.,.
CN(C)CCCN(C(=O)c1nc2ccccc2s1)c1nc2ccc(F)cc2s1,.,8,-1,180,.,-2,.,.
C#CC(=O)N(c1ccc(OC)c(OC)c1)C(C(=O)NC1CCCC1)c1cccs1 (stereo not drawn),27,62*,10*,236,15,45,-36,63*
O=C(C#Cc1ccccc1)c1ccccc1,.,51*,-1,.,.,7,29*,36*

# Screening data from PubChem.
